High-throughput results: PubChem, several laboratories
An excerpt weighted towards active compounds, which were near 4.6% of everything screened.
PfM18AAP inh – blocks P. falciparum M18 aspartyl aminopeptidase; recombinant PfM18AAP, H-Glu-NHMec fluorogenic cleavage; inhibition, % at 7.35 µM; 290,000 tested, 1.2% active; AID 1822;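 active means inhibition above the campaign mean inhibition over all tested compounds plus 3 SD, cut at about 28% in these data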;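 further: 0% = plate median of test compound wells and 100% = 2 mM ZnCl2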
UCH37 DUB inh – blocks the human deubiquitinase UCH37. Q9Y5K5. 330,000 tested, 0.33% active. inhibition, % (concentration not given with the values). purified proteasome/UCH37, Ub-AMC cleavage fluorescence;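 active means mean inhibition over replicate wells above about 20%, limit read from the data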;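 further: 0% = compound-free wells with enzyme and 100% = wells lacking proteasome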
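Signal – fluorescence, ex 355 nm, em 460 nm · System – Proteasome-bound UCH37 · Input – 0.15 nM proteasome as dispensed · Timing – 30 min preincubation with enzyme, 25 min cleavage at room temperature · Read-out basis – percent inhibition of cleavage signal versus uninhibited and no-proteasome wells · Medium – Tris-HCl pH 7.4 with ATP-MgCl2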
ALR H2O2 inh – inhibitors of human sulfhydryl oxidase ALR; AID 485317; 290,000 tested, 3.8% active; purified ALR, DTT oxidation, H2O2 HRP-luminol luminescence; inhibition, % (test concentration not listed);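 active means mean replicate inhibition above about 79%, with every replicate also reaching it, limit read from the data; inconclusive means only one of the two criteria met; inactive means mean below limit and not every replicate reaching it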
Rtt109 Vps75 – C. albicans Rtt109 histone acetyltransferase inhibition. 330,000 tested, 0.16% active. AID 540336. inhibition, % at 34.9 µM. purified Rtt109/Vps75, ThioGlo CoA-SH fluorescence, 4 h;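 active means inhibition of at least 50% in every replicate; inconclusive means best replicate reaches 50% inhibition but some replicates fall short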
FAS TE block – inhibitors of human fatty acid synthase thioesterase domain | P49327 | recombinant FAS-TE, OMFH fluorogenic substrate, fluorescence endpoint | inhibition, % at 15 µM | 360,000 tested, 0.67% active | AID 602261;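 active means compounds whose normalised, plate-corrected inhibition of enzyme fluorescence in the single-dose primary screen is 50% or more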;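 further: 0% = DMSO with enzyme and 100% = substrate without enzyme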
HDAC3 inhib – human HDAC3 inhibition. O15379. recombinant HDAC3, fluorogenic peptide/trypsin coupled, fluorescence. AID 2718. 320,000 tested, 0.15% active. inhibition, % at 8.3 µM; in the data active means inhibition above about 26%, passing the limit was not always enough; inconclusive means no clear call, values can overlap the other calls
Starred values were filed as active, the others as inactive; i = inactive; ? = inconclusive; · = no result given.

SMILES	PfM18AAP inh	UCH37 DUB inh	ALR H2O2 inh	Rtt109 Vps75	FAS TE block	HDAC3 inhib
COc1cc(C=NNC(=O)CCn2nc(C)cc2C)ccc1O	·	-3	·	·	·	·
CNC(=O)C1CC(=O)N/C(=N/N=C(C)c2cccs2)S1 (stereo unspecified)	·	16	·	·	·	·
CCOC(=O)c1c(C)[nH]c(C(=O)C(C)OC(=O)c2ccc(NC(=O)CC#N)cc2)c1C (stereo unspecified)	·	0	99*	-2	6	16
COc1cccc(C=Nc2ccc3c(c2)OCCO3)c1O	-2	5	87*	13	-9	2
Cc1cc(=O)n2[nH]cc(C(=O)O)c2n1	29*	3	-11	12	-9	-9
CC(=NN=C(N)N)c1cc(Cl)ccc1Cl	·	2	·	·	·	·
CC(=O)c1cccc(S(=O)(=O)N2CCC(C(=O)O)CC2)c1	-3	2	-5	58*	-9	0
Cc1cccc(CSC2=NCCN2S(=O)(=O)c2ccc(F)cc2)c1	-3	5	-5	8	29	1
Cc1noc(C)c1C(=O)N1CCN(c2ccccc2O)CC1	·	2	99*	0	-5	0
COc1ccc(C(=O)CSc2nnc(CNC(=O)c3ccc(S(=O)(=O)N(C)C)cc3)o2)cc1	3	1	98*	0	4	?
S=c1[nH]nc(-c2ccccc2)n1N=Cc1cccc(Br)c1	·	0	·	·	·	·
CCCCC[C@H]1CN(C2CCCCC2)C(=O)[C@@H]1CC(=O)NCc1ccccc1	16	32*	-13	17	15	2
CCC(CC)C1C(C#N)=C(N)SC(N)=C1C#N	31*	5	·	-4	-10	4
Cc1ccc(-c2nc3cnccn3c2Nc2ccc3c(c2)OCCO3)o1	2	-31	99*	-2	-5	4
CC(=C1SC(=S)NC1=O)c1ccccc1	·	·	·	-2	-2	·
COC(=O)Oc1ccc(C=NNC(=O)CSCc2ccccc2Br)cc1OC	·	4	·	·	·	·
COc1cc(Br)cc(CN2CCN(c3ncccn3)CC2)c1O	2	6	98*	6	1	0
COc1ccc(N(C(C)C(=O)NN=Cc2ccc(OC(C)C)cc2)S(C)(=O)=O)cc1 (stereo unspecified)	·	0	·	·	·	·
CCOC(=O)c1ccc(NC(=S)Nc2ccc3[nH]c(=O)[nH]c3c2)cc1	-8	1	80*	4	2	3
COc1cc(/C=N/NC(=O)CCc2c(C)n[nH]c2C)ccc1O	1	·	99*	-7	-4	-7
CN(C)c1ccc(C(=S)N2CCN(Cc3ccccc3)CC2)cc1	55*	8	66	4	13	5
COc1cccc2sc(N=CN(C)C)nc12	·	8	·	·	·	·
COc1cc(OC)c2ccc(=O)oc2c1C(CCN1CCCC1)c1ccc(N(C)C)cc1 (stereo unspecified)	·	1	98*	-3	11	-7
CC(=O)c1cn(CC(=O)NCc2ccc3c(c2)OCO3)c2ccccc12	1	1	-4	-3	16	1
COc1cc(C(=O)NN=Cc2ccc(OC)c(CN3CCN(c4ccc(F)cc4)CC3)c2)ccc1O	·	6	·	·	·	·
SMILES	PfM18AAP inh	UCH37 DUB inh	ALR H2O2 inh	Rtt109 Vps75	FAS TE block	HDAC3 inhib
Cc1cccc(C)c1N1CCN(c2n[nH]c(N)n2)CC1	18	4	96*	7	1	-5
C/C(N)=C(/C#N)C(=O)CSc1cc(C)c2cc(C)cc(C)c2n1	2	3	96*	-3	19	3
Cn1c(=O)c2c(nc(CN3CCc4ccccc4C3)n2Cc2cccc(Cl)c2)n(C)c1=O	-11	23*	-5	-4	37	·
O=C(Cc1ccccc1)NN=C1CCCC1	·	-3	·	-6	-8	·
COc1ccc(O)c(C=NNC(=O)c2ccc(OCc3cccc(Br)c3)cc2)c1	·	5	·	·	·	·
Cc1nc(C)c(-c2csc(Nc3cccc(O)c3)n2)s1	1	5	32	-10	3	3
Nc1ccccc1Nc1cc(-c2cccc(Cl)c2)nn1-c1ccccc1	6	2	1	-19	36	1
Cc1cc(C)n2cc(CSc3nc4ccccc4s3)nc2n1	7	-1	·	9	-6	·
CC(C)NC(=O)c1onc(CSc2ccccc2)c1C(=O)O	7	3	33	-1	-7	2
CCN(Cc1cnn(C)c1)C(=O)c1cc(COc2ccc3c(c2)CCCC3)on1	-5	1	18	9	-2	4
CCOc1cc(C=NNC(=O)CCc2n[nH]c(=O)[nH]c2=O)ccc1O	·	5	·	·	·	·
COC(=O)c1ccc2c(c1)C(C)(C)C(/C=C/c1ccc(O)cc1)=[N+]2C	-2	i	93*	-5	-8	4
CN(C)c1ccc(Nc2nc(-c3cccnc3)cs2)cc1	12	0	95*	5	-5	-6
CC(NC(=O)c1ccc(CS(C)(=O)=O)cc1)C1CC2CCC1C2 (stereo unspecified)	-5	4	-1	1	-2	-2
COc1ccc(NC(=O)CSc2nc3[nH]ncc3c(=O)[nH]2)cc1OC	·	2	96*	3	-3	4
CCn1c(=S)[nH]c2sc3c(c2c1=O)CCCC3	5	5	-14	-6	-5	-3
CN1CCN(S(=O)(=O)c2ccc(N3CCN(c4ccc(O)cc4)CC3)c([N+](=O)[O-])c2)CC1	·	2	98*	29	-9	2
Cc1ccc2c(c1)c1c(n2CC(O)CNC2CCCC2)CCCC1 (stereo unspecified)	4	1	89*	9	-6	4
CCc1cc(=O)oc2c(CN3CCCC3)c(O)c(Cl)cc12	0	i	5	-12	-6	i
Cc1ccccc1C(=O)NCC(=O)NNC(=O)CCN1CCN(c2ccccc2)CC1	-1	6	3	-4	-3	1
O=C(CCNC(=O)c1ccc([N+](=O)[O-])cc1)NN=Cc1ccc(F)cc1	·	0	·	·	·	·
CCN(Cc1ccccc1)c1ccc(C=NN2CCOCC2)cc1	·	3	·	·	·	·
CCOCCCNC(=O)CS(=O)(=O)Cc1nc(-c2cccc(OC)c2)oc1C	-6	2	98*	8	-2	9
Cc1ccc(N2CCN(S(=O)(=O)c3cccs3)CC2C)cc1 (stereo unspecified)	-2	1	99*	7	16	-6
O=C(CN1C(=O)NC2(CCCC2)C1=O)Nc1cc(Cl)ccc1N1CCCC1	22	4	87*	6	-3	-5
SMILES	PfM18AAP inh	UCH37 DUB inh	ALR H2O2 inh	Rtt109 Vps75	FAS TE block	HDAC3 inhib
CCN(CC)CC(=O)Nc1ccc2c(c1)N(C(=O)CN(CC)CC)c1ccccc1CC2	-2	4	-12	2	-4	3
O=C(NN=Cc1cccc(C(F)(F)F)c1)c1cc2c(s1)-c1ccccc1CC2	·	-210	·	·	·	·
O=[N+]([O-])c1ccc(N2CCN(c3ccccc3Cl)CC2)cn1	32*	5	-2	8	18	2
CC1=CC(C)(C)Nc2ccc(OC(=O)CN3C(=O)CCC3=O)cc21	2	-89	99*	-4	-4	1
CCCNC(=O)c1nnsc1S(=O)c1ccc(Cl)cc1 (stereo unspecified)	-284	5	·	?	14	·
O=C(NCC(c1cccnc1)N1CCN(c2ccc(F)cc2)CC1)OCc1ccccc1 (stereo unspecified)	-8	-2	64	2	3	-1
